From PubChem
E-selectin induc – E-selectin induction on HUVECs; P16581; AID 686992; activation, % at 7.58 µM; 260,000 compounds, 0.37% hits; HUVEC E-selectin immunofluorescence imaging; normalized: neutral wells 0, TNF-alpha wells 100;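 active = mean E-selectin-positive cell signal at least 10% of the positive control, reached in at least 60% of replicates, without over 20% cell loss; inconclusive = no rule given, readout overlaps actives, possibly toxicity-flagged; inactive = the rest, including those meeting only one limit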
Target sequence (P16581 whole entry, looked up): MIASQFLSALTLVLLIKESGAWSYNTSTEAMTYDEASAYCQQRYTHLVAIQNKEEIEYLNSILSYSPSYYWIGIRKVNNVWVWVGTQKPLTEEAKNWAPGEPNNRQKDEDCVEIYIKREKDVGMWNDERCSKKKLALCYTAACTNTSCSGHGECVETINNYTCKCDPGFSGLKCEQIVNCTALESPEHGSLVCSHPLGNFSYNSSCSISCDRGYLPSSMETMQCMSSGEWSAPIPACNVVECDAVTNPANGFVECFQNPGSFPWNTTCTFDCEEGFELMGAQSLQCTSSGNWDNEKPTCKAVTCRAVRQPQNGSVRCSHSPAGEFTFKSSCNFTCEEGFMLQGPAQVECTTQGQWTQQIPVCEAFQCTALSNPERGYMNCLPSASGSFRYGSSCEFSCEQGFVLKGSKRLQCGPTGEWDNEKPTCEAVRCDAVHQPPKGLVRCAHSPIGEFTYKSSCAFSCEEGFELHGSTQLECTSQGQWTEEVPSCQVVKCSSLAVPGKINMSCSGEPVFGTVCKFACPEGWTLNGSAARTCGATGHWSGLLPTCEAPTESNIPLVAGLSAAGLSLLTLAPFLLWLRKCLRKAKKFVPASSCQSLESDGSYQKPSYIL
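Read-out basis: % PE-positive cells; Test system: HUVEC primary endothelial cells; Technique: immunofluorescence imaging; Dosing: single-point compound dose.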
LGR2 inh – blocks bursicon-induced cAMP signaling via Drosophila LGR2; HEK293 LGR2, CRE-luciferase, bursicon-stimulated, 4 h; inhibition, % at 9.99 µM; 380,000 compounds, 0.35% hits; AID 720647;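 active = drop in luminescence signal, shown as inhibition above about 50% in the replicate tests, limit read from the data, passing the limit was not always enough; inconclusive = probably only some replicates passing the limit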;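 note: agonist challenge used bursicon conditioned medium at about half maximal strength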
EWS-Fli block – EWS/Fli transcriptional activity inhibition; A673 NR0B1-luciferase reporter, viability-normalised; 350,000 compounds, 0.67% hits; inhibition, % at 12.6 µM;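 active = mean inhibition of at least 50% after viability correction, with every replicate also passing that limit; inconclusive = mean reaches 50% but only one of two replicates passes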;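 note: firefly luciferase signal divided by Alamar Blue viability fluorescence both relative to DMSO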
rRNA inh HTS – inhibits bacterial ribosomal RNA function over humanized ribosomes. E. coli WT GFP vs humanized-ribosome RFP mutants, fluorescence, 24 h; active compounds read low; DMSO median 0, no signal -100. GFP signal change (wild-type ribosome), % (no concentration beside the values). 350,000 compounds, 1.6% hits;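 active = significant combined selectivity score with lowered wild-type GFP, culture density cut under 30%, mutant RFP and density less affected; inactive = any of these conditions unmet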
An asterisk follows results filed as active; ? = inconclusive; · = not tested or not shown; ! = not confirmed by another sample. Rows were chosen to be rich in hits. Some 2.4% of all compounds tested hit in one or more screens of this group.

SMILES	E-selectin induc	LGR2 inh	EWS-Fli block	rRNA inh HTS
CC1(C(=O)NCc2ccccc2)CSCC(=O)N1CCc1c[nH]c2ccccc12 (stereo unspecified)	3	-1	5	-41*
CN(C)CC(=O)N[C@@H]1C=C[C@@H](CC(=O)O)O[C@@H]1CO	0	10	-6	-1
O=C(c1ccc(Br)cc1)c1cc([N+](=O)[O-])ccc1N1CCOCC1	1	-9	46	1
Cc1ccc(CNc2ncnc3cc(Cl)ccc23)cc1	0	21	10	-6
CC(NC(=O)c1ccc(CS(=O)(=O)c2ccc(Cl)cc2)o1)c1ccc2c(c1)OCCO2 (stereo unspecified)	·	21	-11	-17*
CNC(=S)NC1CC2CCCC(C1)N2Cc1ccc(C)cc1 (stereo unspecified)	0	8	-1	11
Cc1nc2c(-c3ccccc3)c[nH]n2c(=O)c1Cc1ccccc1	·	-47	-39	-20*
c1ccc(Nc2nnc(-c3cccnc3)s2)cc1	48*	-43	-37	14
CC(=O)N[C@H]1CC[C@@H](CCNC(=O)C2CC2)O[C@H]1CO	0	4	2	5
C[C@H](CO)N1C[C@H](C)[C@@H](CN(C)Cc2ccc(Oc3ccccc3)cc2)Oc2ccc(NC(=O)Cn3cnnn3)cc2C1=O	-9	6	3	-1
C[C@@H]1CN([C@H](C)CO)C(=O)c2cccc(NS(=O)(=O)c3ccc(F)cc3)c2O[C@@H]1CN(C)S(=O)(=O)c1cccs1	36*	0	-6	-3
Oc1c(Cl)cc(Cl)cc1/C=N/NC(=S)NC1CC2C=CC1C2 (stereo unspecified)	·	-18	39	-31*
Cc1cccc(-n2c(-c3ccc(Br)o3)n[nH]c2=S)c1	·	3	8	-20*
CSc1nc(C(=O)N2CCCC(C(=O)c3ccc(Cl)cc3)C2)cs1 (stereo unspecified)	0	9	0	-31*
Cc1cc(NC2CCCC2)n2ncc(-c3ccccc3)c2n1	0	63*	62*	-12
C=C(C)CCC(C)N1CCC(n2nccc2NC(=O)CCOc2ccccc2)CC1 (stereo unspecified)	44*	-4	8	19
COc1cccc(C2Oc3ccccc3C3CC(c4cccs4)=NN32)c1 (stereo unspecified)	0	-59	-43	-29*
O=S(=O)(Nc1nc2ccccc2nc1NCC1CCCO1)c1cc(Cl)ccc1Cl (stereo unspecified)	0	-9	13	-27*
Cc1cc(C(=O)Nc2cccc3c2O[C@@H](CN(C)C(=O)Nc2cccc4ccccc24)[C@H](C)CN([C@H](C)CO)C3=O)n(C)n1	2	-4	-3	-3
C[C@@H]1CN([C@H](C)CO)C(=O)c2cc(NC(=O)CCC(F)(F)F)ccc2O[C@@H](C)CCCCO[C@@H]1CN(C)C(=O)C1CCCCC1	0	9	3	-1
CCOC(=O)C1NN=C(C(=O)c2ccccc2)C1c1ccccc1 (stereo unspecified)	·	-13	2	-15
CO[C@H]1CN(C)C(=O)c2cc(NC(C)=O)ccc2OC[C@H](C)N(C(=O)CN(C)C)C[C@H]1C	0	6	·	1
CCOC(=O)N1CCN(CCC(=O)Nc2ccc(Br)c(C)c2)CC1	0	-14	3	-23*
CN(C)C(=O)c1ccc(NC(=O)COc2cccc(Oc3ccccc3)c2)cc1	·	20	-2	-27*
CC(=O)c1cnc2c(-c3ccccc3)c(C(F)(F)F)nn2c1C	3	·	10	·
SMILES	E-selectin induc	LGR2 inh	EWS-Fli block	rRNA inh HTS
CCOc1ccc(CC(=O)Nc2cccc(-c3ccc4nnc(C)n4n3)c2)cc1	0	11	22	-34*
C[C@H](CO)N1C[C@H](C)[C@@H](CN(C)C)Oc2c(NC(=O)Cc3cn(C)c4ccccc34)cccc2C1=O	·	·	·	0
O=[N+]([O-])c1cccc(-c2cc3cccc[n+]3cc2-c2cccc([N+](=O)[O-])c2)c1	0	-14	·	·
C[C@@H]1[C@@H](Sc2ccccc2)CC(=O)O[C@@H]1c1ccc(-c2ccccc2)cc1	0	42	13	-1
CCOc1ccc(NCC(=O)c2ccc(C)cc2)cc1	0	-6	-7	-33*
CN1C(=O)CS(=O)(=O)C1c1ccccc1 (stereo unspecified)	·	·	-2	·
CCNC(=O)[C@@H]1[C@@H](CO)[C@@H]2Cn3c(cccc3=O)[C@@H]2N1CC1CCCCC1	-1	-4	0	0
CC(C)C#Cc1ccc2c(c1)O[C@@H](CN(C)Cc1ccccc1)[C@@H](C)CN([C@H](C)CO)S2(=O)=O	-1	7	17	-4
CCN(C[C@H]1N[C@@](C)(C(=O)OC)[C@H]2C(=O)N(Cc3ccccc3)C(=O)[C@@H]12)S(=O)(=O)c1ccc(C)cc1	·	5	-8	-21*
CCCOc1ccc(-c2nnn(CC(=O)N3CCC(C)CC3)n2)cc1	·	7	·	·
C[C@@H]1CN([C@H](C)CO)C(=O)c2cc(NC(=O)CCN3CCOCC3)ccc2O[C@@H]1CN(C)Cc1ccncc1	36*	-29	·	1
CCCC[C@@H](CNC)NC[C@H](NCCCCC1CCCCC1)C(C)C	?	-16	17	-3
COc1ccc(NC(=O)Nc2cccc3c2O[C@@H](CN(C)C(=O)Nc2ccc(C(F)(F)F)cc2)[C@H](C)CN([C@H](C)CO)C3=O)cc1	1	-4	-5	-19
COc1ccc(Nc2nc(NCc3ccco3)nc(N/N=C/c3ccccc3F)n2)cc1	-1	-2	2	-27*
CSc1ncccc1C(=O)Nc1cc(C)ccn1	0	-2	·	14
COc1ccccc1NC(=O)N1CCCCN2[C@@H](CO)[C@@H](c3ccc(C#CC4CCCC4)cc3)[C@@H]2C1	-1	16	71*	-57
C[C@H](CO)N1C[C@H](C)[C@@H](CN(C)S(=O)(=O)c2cccs2)Oc2ccc(NS(=O)(=O)c3ccc(Cl)cc3)cc2CC1=O	98*	-13	3	-5
COc1cccc(/C=N/NC(=O)CSc2cccc3cccnc23)c1	0	4	2	-12
COc1ccc(CC(=O)Nc2cccc(-c3ccc4nnc(C)n4n3)c2)cc1	0	-6	15	-25
COc1ccc(S(=O)(=O)N(C)C[C@@H]2Oc3ccc(NS(=O)(=O)c4cn(C)cn4)cc3CC(=O)N([C@H](C)CO)C[C@@H]2C)cc1	0	-2	-8	4
Cc1cc2c(sc3ccccc32)c(C)n1	7	-15	-6	-24*
CCOc1cccc2sc(NC(=O)CCS(=O)(=O)c3ccccc3)nc12	-1	15	2	-1
